Results gathered from unrelated publications.
Lines come from different studies, so protocols differ.
ABCB1: ATP-dependent translocase ABCB1 (ABCB1, Homo sapiens, UniProt P08183)
SLC47A2: Multidrug and toxin extrusion protein 2 (SLC47A2, Homo sapiens, UniProt Q86VL8)

SMILES	target	assay	system	setting	measurement	value
COCCc1ccc(OCC(O)CNC(C)C)cc1 (stereo not shown)	ABCB1	–	MDCK-MDR1	5 µM	efflux ratio	0.981
CC[C@H](C)C(=O)N1CCC(NC(=O)Nc2ccc(OC(F)(F)F)c(F)c2)CC1	ABCB1	transporter efflux, inhibitor, fluorescence	–	10 µM	inhibition	< 25%
CCOc1cc2ncc(C#N)c(Nc3ccc(OCc4ccccn4)c(Cl)c3)c2cc1NC(=O)/C=C/CN(C)C	ABCB1	–	MDCK-MDR1, Caco-2	1 µM, 1 h, pH 7.4	efflux ratio	6.37
CN/C(=N/CCSCc1nc[nH]c1C)NC#N	SLC47A2	transporter uptake, inhibitor	HEK293	100 µM, 2 min	inhibition	76%
CCc1cc(/C(C)=N/OCc2ccc(C3CCCCC3)c(C(F)(F)F)c2)ccc1CN1CC(C(=O)O)C1	Cytochrome P450 2A6 (CYP2A6, Homo sapiens, UniProt P11509)	enzyme activity, inhibitor	human, liver microsomes	200 µM, 20 min	inhibition	30.6%
C[C@]12CCCN1CC1=NNC(=O)c3cc(F)cc4[nH]c2c1c34	ABCB1	–	MDCK-MDR1	10 µM	Papp B→A	41.2 ×10⁻⁶ cm/s
C[C@H]1O[C@@H](O[C@H]2[C@@H](O)C[C@H](O[C@H]3[C@@H](O)C[C@H](O[C@H]4CC[C@@]5(C)[C@H](CC[C@@H]6[C@@H]5C[C@@H](O)[C@]5(C)[C@@H](C7=CC(=O)OC7)CC[C@]65O)C4)O[C@@H]3C)O[C@@H]2C)C[C@H](O)[C@@H]1O	ABCB1	–	human, plasma	oral, 0.5 mg	half-life	42.5 h
CC1(C)CCC2(CC1)N[C@@H](C(=O)N[C@@H]1CC[C@@H](C(N)=O)OC1)[C@H](c1ccnc(Cl)c1F)[C@]21C(=O)Nc2cc(Cl)ccc21	ABCB1	–	Caco-2	3 µM, 2 h	efflux ratio	14.1
O=C(O)CSc1nnc(Br)n1-c1ccc(C2CC2)c2ccccc12	SLC47A2	transporter uptake, inhibitor	HEK293	10 µM, 2 min	inhibition	-16%
C=C[C@H]1C[N@@]2CC[C@H]1C[C@@H]2[C@@H](O)c1ccnc2ccc(OC)cc12	ABCB1	–	MDCK-MDR1	5 µM	Papp B→A	40.6 ×10⁻⁶ cm/s
